Measurements reported in ChEMBL document CHEMBL3244174, “Synthesis and biological activity of some new furan quaternary salts” (J Med Chem, 1977).
Values after ≈ are worked out from the molar mass of the structure shown.

Legend:
Candida albicans = assay: Antifungal activity against Candida albicans SKF 2270 assessed as growth inhibition by agar dilution method; format: functional
Cryptococcus neoformans = assay: Antifungal activity against Cryptococcus neoformans 103 assessed as growth inhibition by agar dilution method; format: functional
[1] = tested on: Trichophyton mentagrophytes; assay: Antifungal activity against Trichophyton mentagrophytes A-280 USPHS assessed as growth inhibition by agar dilution method; format: functional
Trichophyton rubrum = assay: Antifungal activity against Trichophyton rubrum 252 CSTM assessed as growth inhibition by agar dilution method; format: functional
Microsporum canis = assay: Antifungal activity against Microsporum canis VM-200 USPHS assessed as growth inhibition by agar dilution method; format: functional
Nannizzia gypsea = assay: Antifungal activity against Microsporum gypseum 153 CSTM assessed as growth inhibition by agar dilution method; format: functional
Histoplasma capsulatum = assay: Antifungal activity against Histoplasma capsulatum RNSH Hi-70 1/2 assessed as growth inhibition by agar dilution method; format: functional
Staphylococcus aureus = assay: Antibacterial activity against Staphylococcus aureus ATCC 6538 assessed as growth inhibition after 24 hrs by dilution tube method; format: functional; conditions: ATCC 6538, 24 h
In short: (§1)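 Broth tube dilution in Tryptone Soya Broth, duplicate tubes at each concentration. MIC (μg/ml) was the highest dilution preventing visible growth. Nitrofurantoin run under the same conditions.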

Enterococcus faecalis = assay: Antibacterial activity against Streptococcus faecalis ATCC 10541 assessed as growth inhibition after 24 hrs by dilution tube method; format: functional; conditions: ATCC 10541, 24 h; in short: as §1
Pseudomonas aeruginosa = assay: Antibacterial activity against Pseudomonas aeruginosa ATCC 10145 assessed as growth inhibition after 24 hrs by dilution tube method; format: functional; conditions: ATCC 10145, 24 h; in short: as §1
Klebsiella pneumoniae = assay: Antibacterial activity against Klebsiella pneumoniae ATCC 10031 assessed as growth inhibition after 24 hrs by dilution tube method; format: functional; conditions: ATCC 10031, 24 h; in short: as §1
Salmonella typhi = assay: Antibacterial activity against Salmonella typhi 115 assessed as growth inhibition after 24 hrs by dilution tube method; format: functional, Salmonella enterica subsp. enterica serovar Typhi; conditions: Salmonella enterica, 115, 24 h
In short: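 Dilution tube method in Tryptone Soya Broth; MIC (μg/ml) taken as highest dilution preventing visible growth; duplicates at every concentration; nitrofurantoin reference run under same conditions.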

[2] = tested on: Agrobacterium tumefaciens; assay: Antibacterial activity against Agrobacterium tumefaciens NRRL B-36 assessed as growth inhibition after 24 hrs by dilution tube method; format: functional; conditions: NRRL B-36, 24 h; in short: as §1
Escherichia coli = assay: Antibacterial activity against Escherichia coli 114 assessed as growth inhibition after 24 hrs by dilution tube method; format: functional; conditions: Escherichia coli, 114, 24 h; in short: as §1
[3] = tested on: Mycobacterium tuberculosis; assay: Antibacterial activity against Mycobacterium tuberculosis H37Rv assessed as growth inhibition by serial dilution method; format: functional
In short: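 M. tuberculosis H37Rv maintained on Lowenstein–Jensen medium; tested in Youman's medium by serial dilution.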

SMILES	MIC (Candida albicans) [µg/mL]	MIC (Cryptococcus neoformans) [µg/mL]	MIC [1] [µg/mL]	MIC (Trichophyton rubrum) [µg/mL]	MIC (Microsporum canis) [µg/mL]	MIC (Nannizzia gypsea) [µg/mL]	MIC (Histoplasma capsulatum) [µg/mL]	MIC (Staphylococcus aureus) [µg/mL]	MIC (Enterococcus faecalis) [µg/mL]	MIC (Pseudomonas aeruginosa) [µg/mL]	MIC (Klebsiella pneumoniae) [µg/mL]	MIC (Salmonella typhi) [µg/mL]	MIC [2] [µg/mL]	MIC (Escherichia coli) [µg/mL]	MIC [3] [µg/mL]
C[N+](C)(CCCCCOc1c(Br)cc(Br)cc1Br)Cc1ccc([N+](=O)[O-])o1.[Br-]	> 200	25	> 200	> 200	> 200	> 200	> 200	25	25	7.5	5	> 200	25	> 200	7.5
C[N+](C)(CCCOc1c(Br)cc(Br)cc1Br)Cc1ccc([N+](=O)[O-])o1.[Br-]	> 200	200	> 200	> 200	> 200	> 200	200	50	200	25	25	> 200	100	> 200	50
C[N+](C)(CCOc1ccc(Cl)cc1Cl)Cc1ccc([N+](=O)[O-])o1.[Br-]	> 200	> 200	> 200	> 200	> 200	> 200	> 200	200	> 200	100	100	> 200	> 200	> 200	> 200
Cc1cc(OCCC[N+](C)(C)Cc2ccc([N+](=O)[O-])o2)c(C(C)C)cc1Cl.[Br-]	> 200	> 200	> 200	> 200	> 200	> 200	> 200	25	25	2	5	100	25	> 200	> 200
Cc1cc(OCCCCCCCCCCCCCC[N+](C)(C)Cc2ccc(Br)o2)c(C(C)C)cc1Cl.Cc1ccc(S(=O)(=O)[O-])cc1	> 200	> 200	> 200	> 200	> 200	> 200	> 200	> 200	> 200	200	200	> 200	> 200	> 200	> 200
C[N+](C)(CCCCCCCCCCOc1c(Br)cc(Br)cc1Br)Cc1ccc([N+](=O)[O-])o1.[Br-]	> 200	4		> 200	> 200	> 200	> 200	2	4	3	4	> 200	10	> 200	7.5
C[N+](C)(CCCCCOc1ccc(Cl)cc1Cl)Cc1ccc(Br)o1.[Br-]	> 200	50	> 200	> 200	50	> 200	100	25	50	10	25	> 200	50	> 200	
C[C@@H]1[C@H](O)[C@@H](C)/C=C/C=C/C=C/C=C/C=C/C=C/C=C/[C@H](O[C@@H]2O[C@H](C)[C@@H](O)[C@H](N)[C@@H]2O)C[C@@H]2O[C@](O)(C[C@@H](O)C[C@@H](O)[C@H](O)CC[C@@H](O)C[C@@H](O)CC(=O)O[C@H]1C)C[C@H](O)[C@H]2C(=O)O [AMPHOTERICIN B]	2.5 (≈ 2.71 µM)		10 (≈ 10.8 µM)	10 (≈ 10.8 µM)	5 (≈ 5.41 µM)	10 (≈ 10.8 µM)	0.5 (≈ 0.541 µM)								
C[N+](C)(CCCCOc1ccccc1Cl)Cc1ccc(Br)o1.[Br-]	> 200	> 200	> 200	> 200	> 200	> 200	> 200	100	> 200	100	100	> 200	> 200	> 200	
O=C1CN(/N=C/c2ccc([N+](=O)[O-])o2)C(=O)N1 [NITROFURANTOIN]								25 (≈ 105 µM)	100 (≈ 420 µM)	2.5 (≈ 10.5 µM)	5 (≈ 21 µM)	25 (≈ 105 µM)	25 (≈ 105 µM)	25 (≈ 105 µM)	
C[N+](C)(CCCCOc1ccccc1Cl)Cc1ccc([N+](=O)[O-])o1.[Br-]	> 200	> 200	> 200	> 200	> 200	> 200	> 200	100	> 200	100	100	> 200	> 200	> 200	
C[N+](C)(CCCCCCCCCCCCOc1c(Br)cc(Br)cc1Br)Cc1ccc([N+](=O)[O-])o1.[Br-]	> 200	200	> 200	> 200	> 200		> 200	200	200	50	200	> 200	> 200		100
C[N+](C)(CCCCOc1ccc(Cl)cc1)Cc1ccc(Br)o1.[Br-]	> 200	> 200	> 200	> 200	> 200	> 200	> 200	100	100	50	100	100	100	100	
C[N+](C)(CCOc1c(Br)cc(Br)cc1Br)Cc1ccc(Br)o1.[Br-]	> 200	50	100	> 200	100	> 200	100	25	25	25	25	> 200	100	> 200	
C[N+](C)(CCCCCOc1ccc(Cl)cc1)Cc1ccc(Br)o1.[Br-]	> 200	> 200	> 200	> 200	100	> 200	> 200	50	100	25	50	> 200	> 200	> 200	
Cc1cc(OCCCCCCCCCC[N+](C)(C)Cc2ccc([N+](=O)[O-])o2)c(C(C)C)cc1Cl.Cc1ccc(S(=O)(=O)[O-])cc1	> 200	100	200	> 200	> 200	> 200	> 200	200	100	50	200	> 200		> 200	25
C[N+](C)(CCCCCOc1ccccc1Cl)Cc1ccc(Br)o1.[Br-]	> 200	> 200	> 200	> 200	> 200	> 200	> 200	50	> 200	50	100	> 200	> 200	> 200	
C[N+](C)(CCCCOc1ccc(Cl)cc1)Cc1ccc([N+](=O)[O-])o1.[Br-]	> 200	> 200	> 200	> 200	> 200	> 200	> 200	100	> 200	100	100	> 200	> 200	> 200	
Cc1cc(OCCCCCCCCCC[N+](C)(C)Cc2ccc(Br)o2)c(C(C)C)cc1Cl.[Br-]	> 200	100		> 200	100	> 200	100	25	50	25		> 200	> 200	> 200	
Cc1cc(OCCCCCC[N+](C)(C)Cc2ccc([N+](=O)[O-])o2)c(C(C)C)cc1Cl.[Br-]	> 200	25	> 200	200	100	> 200	> 200	> 200	> 200	> 200	> 200	> 200	> 200	> 200	
